Laboratory results as given in ChEMBL document CHEMBL4190234, “Design, synthesis and anticancer activity of new monastrol analogues bearing 1,3,4-oxadiazole moiety” (Eur J Med Chem, 2017).

Assays:
Assay type in all cases: functional
LOX IMVI = assay: Growth inhibition of human LOXIMVI cells at 10 uM incubated for 48 hrs by sulforhodamine B assay relative to control; settings: read-out: GI
Outline: (§1)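 Single-dose screen at 10 μM final: cells in RPMI 1640, 5% FBS, 2 mM L-glutamine, plated 5,000–40,000/well, preincubated 24 h at 37°C, 5% CO2; drug 48 h; adherent cells fixed with 10% TCA, suspension cells with 16% TCA; SRB stain, absorbance 515 nm; percentage growth versus untreated control, with time-zero plates.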

UO-31 = assay: Growth inhibition of human UO31 cells at 10 uM incubated for 48 hrs by sulforhodamine B assay relative to control; settings: UO-31, 48 h, read-out: GI
Outline: (§2)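 NCI single-dose screen: cells grown in RPMI 1640 with 5% FBS and 2 mM L-glutamine, plated at 5,000–40,000 cells/well and preincubated 24 h at 37 °C, 5% CO2. Compounds taken from DMSO stock and tested at final 10 µM for 48 h. Cells fixed with TCA, stained with 0.4% SRB, absorbance read at 515 nm. Percentage growth calculated against untreated controls; controls held DMSO at the same dilution.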

SR = assay: Growth inhibition of human SR cells at 10 uM incubated for 48 hrs by sulforhodamine B assay relative to control; settings: read-out: GI; outline: as §2
K562 = assay: Growth inhibition of human K562 cells at 10 uM incubated for 48 hrs by sulforhodamine B assay relative to control; settings: K562, 48 h, read-out: GI; outline: as §1
T47D = assay: Growth inhibition of human T47D cells at 10 uM incubated for 48 hrs by sulforhodamine B assay relative to control; settings: read-out: GI; outline: as §2
MDA-MB-435 = assay: Growth inhibition of human MDA-MB-435 cells at 10 uM incubated for 48 hrs by sulforhodamine B assay relative to control; settings: MDA-MB-435, 48 h, read-out: GI; outline: as §1
SF-539 = assay: Growth inhibition of human SF539 cells at 10 uM incubated for 48 hrs by sulforhodamine B assay relative to control; settings: SF-539, 48 h, read-out: GI; outline: as §2
MDA-MB-468 = assay: Growth inhibition of human MDA-MB-468 cells at 10 uM incubated for 48 hrs by sulforhodamine B assay relative to control; settings: MDA-MB-468, 48 h, read-out: GI; outline: as §1
SF-268 = assay: Growth inhibition of human SF268 cells at 10 uM incubated for 48 hrs by sulforhodamine B assay relative to control; settings: SF-268, 48 h, read-out: GI; outline: as §2
MOLT-4 = assay: Growth inhibition of human MOLT4 cells at 10 uM incubated for 48 hrs by sulforhodamine B assay relative to control; settings: MOLT-4, 48 h, read-out: GI; outline: as §1
OVCAR-4 = assay: Growth inhibition of human OVCAR4 cells at 10 uM incubated for 48 hrs by sulforhodamine B assay relative to control; settings: OVCAR-4, 48 h, read-out: GI; outline: as §1
HCT-15 = assay: Growth inhibition of human HCT15 cells at 10 uM incubated for 48 hrs by sulforhodamine B assay relative to control; settings: HCT-15, 48 h, read-out: GI; outline: as §1
SK-MEL-2 = assay: Growth inhibition of human SK-MEL-2 cells at 10 uM incubated for 48 hrs by sulforhodamine B assay relative to control; settings: SK-MEL-2, 48 h, read-out: GI; outline: as §2
DU-145 = assay: Growth inhibition of human DU145 cells at 10 uM incubated for 48 hrs by sulforhodamine B assay relative to control; settings: DU-145, 48 h, read-out: GI; outline: as §1
A498 = assay: Growth inhibition of human A498 cells at 10 uM incubated for 48 hrs by sulforhodamine B assay relative to control; settings: A498, 48 h, read-out: GI; outline: as §1
HL-60(TB) = assay: Growth inhibition of human HL-60(TB) cells at 10 uM incubated for 48 hrs by sulforhodamine B assay relative to control; settings: HL-60, 48 h, read-out: GI
Outline: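 Single dose of 10 µM in the NCI ~60-line panel. Cells grown in RPMI 1640 with 5% FBS and 2 mM L-glutamine, plated and pre-incubated 24 h, then exposed 48 h at 37°C under 5% CO2. Suspension cells fixed with TCA (16% final) and stained with sulforhodamine B, A515 read. Reported as percent growth versus untreated control and as GI%.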

MCF7 = assay: Growth inhibition of human MCF7 cells at 10 uM incubated for 48 hrs by sulforhodamine B assay relative to control; settings: MCF7, 48 h, read-out: GI; outline: as §1
NCI-H322M = assay: Growth inhibition of human NCI-H322M cells at 10 uM incubated for 48 hrs by sulforhodamine B assay relative to control; settings: read-out: GI; outline: as §1
HCC 2998 = assay: Growth inhibition of human HCC2998 cells at 10 uM incubated for 48 hrs by sulforhodamine B assay relative to control; settings: HCC 2998, 48 h, read-out: GI; outline: as §1
MDA-MB-231 = assay: Growth inhibition of human MDA-MB-231 cells at 10 uM incubated for 48 hrs by sulforhodamine B assay relative to control; settings: MDA-MB-231, 48 h, read-out: GI; outline: as §1
BT-549 = assay: Growth inhibition of human BT549 cells at 10 uM incubated for 48 hrs by sulforhodamine B assay relative to control; settings: BT-549, 48 h, read-out: GI; outline: as §1
NCI-H226 = assay: Growth inhibition of human NCI-H226 cells at 10 uM incubated for 48 hrs by sulforhodamine B assay relative to control; settings: NCI-H226, 48 h, read-out: GI; outline: as §1
786-0 = assay: Growth inhibition of human 786-0 cells at 10 uM incubated for 48 hrs by sulforhodamine B assay relative to control; settings: 786-0, 48 h, read-out: GI; outline: as §1
IGROV-1 = assay: Growth inhibition of human IGROV1 cells at 10 uM incubated for 48 hrs by sulforhodamine B assay relative to control; settings: IGROV-1, 48 h, read-out: GI; outline: as §1
OVCAR-8 = assay: Growth inhibition of human OVCAR8 cells at 10 uM incubated for 48 hrs by sulforhodamine B assay relative to control; settings: OVCAR-8, 48 h, read-out: GI; outline: as §1
OVCAR-3 = assay: Growth inhibition of human OVCAR3 cells at 10 uM incubated for 48 hrs by sulforhodamine B assay relative to control; settings: OVCAR-3, 48 h, read-out: GI; outline: as §1
SF-295 = assay: Growth inhibition of human SF295 cells at 10 uM incubated for 48 hrs by sulforhodamine B assay relative to control; settings: SF-295, 48 h, read-out: GI; outline: as §2
HOP-92 = assay: Growth inhibition of human HOP92 cells at 10 uM incubated for 48 hrs by sulforhodamine B assay relative to control; settings: HOP-92, 48 h, read-out: GI; outline: as §1
SNB-75 = assay: Growth inhibition of human SNB75 cells at 10 uM incubated for 48 hrs by sulforhodamine B assay relative to control; settings: SNB-75, 48 h, read-out: GI; outline: as §2
CCRF-CEM = assay: Growth inhibition of human CCRF-CEM cells at 10 uM incubated for 48 hrs by sulforhodamine B assay relative to control; settings: read-out: GI; outline: as §1

`CCOC(=O)C1=C(C)NC(SCc2nnc(-c3ccc(C)cc3)o2)=NC1c1ccc(F)cc1` (stereo not given) gave an inhibition of growth at 10 µM (LOX IMVI) of less than 10%, an inhibition of growth at 10 µM (UO-31) of less than 10% and an inhibition of growth at 10 µM (SR) of 26.5%. For the same compound, the inhibition of growth at 10 µM (K562) was 14.7%, the inhibition of growth at 10 µM (T47D) was 32.6% and the inhibition of growth at 10 µM (MDA-MB-435) was less than 10%. The inhibition of growth at 10 µM (SF-539) was less than 10%, the inhibition of growth at 10 µM (MDA-MB-468) was 18.1% and the inhibition of growth at 10 µM (SF-268) was less than 10%. It also gave an inhibition of growth at 10 µM (MOLT-4) of 21.6%, an inhibition of growth at 10 µM (OVCAR-4) of less than 10% and an inhibition of growth at 10 µM (HCT-15) of 11.3%. For the same compound, the inhibition of growth at 10 µM (SK-MEL-2) was less than 10%, the inhibition of growth at 10 µM (DU-145) was less than 10% and the inhibition of growth at 10 µM (A498) was less than 10%. For the same compound, the inhibition of growth at 10 µM (HL-60(TB)) was 25.2%, the inhibition of growth at 10 µM (MCF7) was 14% and the inhibition of growth at 10 µM (NCI-H322M) was 10.3%. It also gave an inhibition of growth at 10 µM (HCC 2998) of less than 10%, an inhibition of growth at 10 µM (MDA-MB-231) of 14.7% and an inhibition of growth at 10 µM (BT-549) of 12.8%. It also gave an inhibition of growth at 10 µM (NCI-H226) of 10.1%, an inhibition of growth at 10 µM (786-0) of 20.2% and an inhibition of growth at 10 µM (IGROV-1) of 13.9%. It also gave an inhibition of growth at 10 µM (OVCAR-8) of 17.8%, an inhibition of growth at 10 µM (OVCAR-3) of less than 10% and an inhibition of growth at 10 µM (SF-295) of 12.1%. It also gave an inhibition of growth at 10 µM (HOP-92) of 37%, an inhibition of growth at 10 µM (SNB-75) of 13.8% and an inhibition of growth at 10 µM (CCRF-CEM) of 14.1%.
`CCOC(=O)C1=C(C)NC(SCc2nnc(-c3ccc(Cl)cc3)o2)=NC1c1ccc(Cl)cc1` (stereo not given) showed an inhibition of growth at 10 µM (LOX IMVI) of 23.1%, an inhibition of growth at 10 µM (UO-31) of 51.3% and an inhibition of growth at 10 µM (SR) of 57.1%. The inhibition of growth at 10 µM (K562) was 44.2%, the inhibition of growth at 10 µM (T47D) was 50.1% and the inhibition of growth at 10 µM (MDA-MB-435) was 30.4%. For the same compound, the inhibition of growth at 10 µM (SF-539) was 12.3%, the inhibition of growth at 10 µM (MDA-MB-468) was 51% and the inhibition of growth at 10 µM (SF-268) was 14%. For the same compound, the inhibition of growth at 10 µM (MOLT-4) was 93%, the inhibition of growth at 10 µM (OVCAR-4) was 30% and the inhibition of growth at 10 µM (HCT-15) was 32.4%. It also gave an inhibition of growth at 10 µM (SK-MEL-2) of less than 10%, an inhibition of growth at 10 µM (DU-145) of 12.8% and an inhibition of growth at 10 µM (A498) of 19.3%. It also gave an inhibition of growth at 10 µM (HL-60(TB)) of 78.6%, an inhibition of growth at 10 µM (MCF7) of 51% and an inhibition of growth at 10 µM (NCI-H322M) of 17.7%. The inhibition of growth at 10 µM (HCC 2998) was 20.1%, the inhibition of growth at 10 µM (MDA-MB-231) was 37.3% and the inhibition of growth at 10 µM (BT-549) was 24.7%. It also gave an inhibition of growth at 10 µM (NCI-H226) of 30.1%, an inhibition of growth at 10 µM (786-0) of 16.6% and an inhibition of growth at 10 µM (IGROV-1) of 37.7%. The inhibition of growth at 10 µM (OVCAR-8) was 25.2%, the inhibition of growth at 10 µM (OVCAR-3) was 29.2% and the inhibition of growth at 10 µM (SF-295) was 25.9%. The inhibition of growth at 10 µM (HOP-92) was 35.9%, the inhibition of growth at 10 µM (SNB-75) was 26.3% and the inhibition of growth at 10 µM (CCRF-CEM) was 60.3%.
`CCOC(=O)C1=C(C)NC(SCc2nnc(-c3ccc(Cl)cc3)o2)=NC1c1ccc(Br)cc1` (stereo not given) was tested, and the inhibition of growth at 10 µM (LOX IMVI) was 25.1%, the inhibition of growth at 10 µM (UO-31) was 47.6% and the inhibition of growth at 10 µM (SR) was 61.2%. The inhibition of growth at 10 µM (K562) was 39.3%, the inhibition of growth at 10 µM (T47D) was 52% and the inhibition of growth at 10 µM (MDA-MB-435) was 34.9%. The inhibition of growth at 10 µM (SF-539) was 11.3%, the inhibition of growth at 10 µM (MDA-MB-468) was 41.8% and the inhibition of growth at 10 µM (SF-268) was 13.3%. For the same compound, the inhibition of growth at 10 µM (MOLT-4) was 91.7%, the inhibition of growth at 10 µM (OVCAR-4) was 30.4% and the inhibition of growth at 10 µM (HCT-15) was 34.9%. It also gave an inhibition of growth at 10 µM (SK-MEL-2) of less than 10%, an inhibition of growth at 10 µM (DU-145) of 15.7% and an inhibition of growth at 10 µM (A498) of 26.8%. The inhibition of growth at 10 µM (HL-60(TB)) was 77.5%, the inhibition of growth at 10 µM (MCF7) was 55.2% and the inhibition of growth at 10 µM (NCI-H322M) was 13.6%. For the same compound, the inhibition of growth at 10 µM (HCC 2998) was less than 10%, the inhibition of growth at 10 µM (MDA-MB-231) was 40.2% and the inhibition of growth at 10 µM (BT-549) was 20.2%. The inhibition of growth at 10 µM (NCI-H226) was 21.1%, the inhibition of growth at 10 µM (786-0) was 15.1% and the inhibition of growth at 10 µM (IGROV-1) was 34.5%. It also gave an inhibition of growth at 10 µM (OVCAR-8) of 27.3%, an inhibition of growth at 10 µM (OVCAR-3) of 22.5% and an inhibition of growth at 10 µM (SF-295) of 26.4%. It also gave an inhibition of growth at 10 µM (HOP-92) of 42.2%, an inhibition of growth at 10 µM (SNB-75) of 32.3% and an inhibition of growth at 10 µM (CCRF-CEM) of 56.6%.
